In ChEMBL document CHEMBL1155459, “On-bead screening of a combinatorial fumaric acid derived peptide library yields antiplasmodial cysteine protease inhibitors with unusual peptide sequences” (J Med Chem, 2009):
Calls of active or inactive are those of the source. The calls are words filed in the database; no cut-off is given here. Peptide text beside a SMILES is read from it.

Key:
[1] = Inhibition of Plasmodium falciparum falcipain-2 after 12 hrs by fluorescence spectroscopy-based on-bead assay; design: concentration or dose not given beside the values; conditions: concentration not given here
In short: (§1)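 Library members on resin (PEGA, theoretical loading 0.40 mmol/g; added as DMSO suspension, 0.64 mM final inhibitor) preincubated with enzyme 12 h, then Cbz-Phe-Arg-AMC 40 μM added; AMC release followed by fluorescence (ex 380/em 460 nm). Kinetics compared with inhibitor-free amino-PEGA resin.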

Plasmodium falciparum [2] = test: Inhibition of Plasmodium falciparum recombinant falcipain-2 expressed in Escherichia coli at 100 uM after 20 min by spectrofluorometry
In short: (§2)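 Single-point screen at 100 μM inhibitor (final). Recombinant enzyme in 50 mM acetate pH 5.5, 5 mM EDTA, 200 mM NaCl, 5 mM DTT, 10% DMSO final; Cbz-Phe-Arg-AMC 40 μM (or Cbz-Leu-Arg-AMC 25 μM) hydrolysis followed by fluorescence (ex 380/em 460 nm). % inhibition = 100(1 − vi/vc) from progress-curve slopes vs DMSO control; at least two independent assays.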

[3] = molecular target: Rhodesain (Trypanosoma brucei rhodesiense) (UniProt Q95PM0); test: Inhibition of Trypanosoma brucei rhodesiense rhodesain after 12 hrs by fluorescence spectroscopy-based on-bead assay; design: concentration or dose not given beside the values; conditions: concentration not given here; in short: as §1
Rhodesain (Trypanosoma brucei rhodesiense), sequence (Q95PM0 1-450): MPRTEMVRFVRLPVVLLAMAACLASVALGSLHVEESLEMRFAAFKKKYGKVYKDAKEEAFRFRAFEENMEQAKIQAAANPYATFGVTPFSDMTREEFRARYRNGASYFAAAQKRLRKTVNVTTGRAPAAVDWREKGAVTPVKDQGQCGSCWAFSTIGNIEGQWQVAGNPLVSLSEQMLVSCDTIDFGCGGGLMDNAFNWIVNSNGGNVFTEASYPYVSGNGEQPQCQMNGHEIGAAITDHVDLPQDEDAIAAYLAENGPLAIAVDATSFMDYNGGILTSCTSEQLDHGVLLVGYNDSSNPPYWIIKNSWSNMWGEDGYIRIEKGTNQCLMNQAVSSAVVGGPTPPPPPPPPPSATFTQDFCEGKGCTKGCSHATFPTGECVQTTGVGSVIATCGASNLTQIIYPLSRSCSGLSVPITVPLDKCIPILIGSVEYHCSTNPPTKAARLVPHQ

[4] = molecular target: Rhodesain (Trypanosoma brucei rhodesiense) (UniProt Q95PM0); test: Inhibition of Trypanosoma brucei rhodesiense recombinant rhodesain at 100 uM; in short: as §2
Cathepsin B = Cathepsin B (Homo sapiens, UniProt P07858); test: Inhibition of human liver cathepsin B at 100 uM
[5] = Inhibition of Plasmodium falciparum recombinant falcipain-2 expressed in Escherichia coli after 20 min using Cbz-Phe-Arg-AMC as substrate by spectrofluorometry; conditions: in the assay text read “over 5-10 min” for “after 20 min”
In short: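 Continuous assay without preincubation. Recombinant falcipain-2 in 50 mM acetate pH 5.5, 5 mM EDTA, 200 mM NaCl, 5 mM DTT, 10% DMSO final; Cbz-Phe-Arg-AMC (40 μM, Km 21.5 μM) or Cbz-Leu-Arg-AMC (25 μM, Km 8.4 μM). Fluorescence monitored 5-10 min at 0.1-80 μM inhibitor. Ki from Dixon plot, corrected to zero substrate; at least two independent assays.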

Plasmodium falciparum [6] = test: Antiplasmodial activity against Plasmodium falciparum FCBR by fluorometric method; assay type: functional, organism-based, FCBR/Columbia
[7] = test system: Trypanosoma brucei brucei; test: Antitrypanosomal activity against Trypanosoma brucei brucei; assay type: functional, organism-based; conditions: Trypanosoma brucei; read-out: IC50
Procathepsin L = Procathepsin L (Bos taurus, UniProt P25975); test: Inhibition of bovine spleen cathepsin L
Procathepsin L, sequence (P25975 whole entry): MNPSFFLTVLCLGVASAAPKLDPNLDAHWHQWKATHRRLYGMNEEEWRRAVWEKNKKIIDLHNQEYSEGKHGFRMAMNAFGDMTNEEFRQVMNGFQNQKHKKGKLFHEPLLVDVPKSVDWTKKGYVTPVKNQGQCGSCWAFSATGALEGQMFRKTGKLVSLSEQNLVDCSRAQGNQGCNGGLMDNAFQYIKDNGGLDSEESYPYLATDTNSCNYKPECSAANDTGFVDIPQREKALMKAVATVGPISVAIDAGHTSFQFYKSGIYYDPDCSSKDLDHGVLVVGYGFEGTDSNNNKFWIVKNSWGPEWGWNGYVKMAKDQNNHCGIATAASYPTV
In short: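 Cathepsin L (bovine spleen) or B (human liver) hydrolysis of Cbz-Phe-Arg-AMC (40 μM) followed by fluorescence for 5-10 min without preincubation at 0.1-80 μM inhibitor, 10% DMSO final.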

Rhodesain = Rhodesain (Trypanosoma brucei rhodesiense, UniProt Q95PM0); test: Inhibition of Trypanosoma brucei rhodesiense recombinant rhodesain
Rhodesain, sequence (Q95PM0 whole entry): as the sequence (Q95PM0 1-450) above

SMILES	inhibition [1] [%]	inhibition (Plasmodium falciparum [2]) [%]	inhibition [3] [%]	inhibition [4] [%]	inhibition (Cathepsin B)	further results
CC(C)C[C@H](NC(=O)[C@H](CCC(N)=O)NC(=O)/C=C/C(=O)N[C@@H](C)C(=O)NCC(=O)N[C@@H](Cc1ccccc1)C(=O)O)C(=O)N[C@H](C(=O)N[C@H](C(N)=O)C(C)C)C(C)C (HELM PEPTIDE1{[C[C@H](NC(=O)/C=C/C(=O)[*:2])C(=O)NCC(=O)N[C@@H](Cc1ccccc1)C(=O)O].Q.L.V.V.[am]}$$$$V2.0)	48	45	64	37	23%	–
CC(C)C[C@H](NC(=O)[C@@H](NC(=O)[C@H](CC(N)=O)NC(=O)/C=C/C(=O)NCC(=O)NCC(=O)N[C@@H](Cc1ccccc1)C(=O)O)c1ccccc1)C(=O)N[C@H](C(N)=O)C(C)C (HELM PEPTIDE1{[O=C(/C=C/C(=O)[*:2])NCC(=O)NCC(=O)N[C@@H](Cc1ccccc1)C(=O)O].N.[Phg].L.V.[am]}$$$$V2.0)	51	76	50	26	13%	Ki [5]: 21.3 µM; IC50 (Plasmodium falciparum [6]): Not Active
CC(C)C[C@H](NC(=O)[C@H](CC(N)=O)NC(=O)/C=C/C(=O)NCC(=O)NCC(=O)N[C@@H](Cc1ccccc1)C(=O)O)C(=O)N[C@@H](C)C(=O)N[C@H](C(N)=O)C(C)C (HELM PEPTIDE1{[O=C(/C=C/C(=O)[*:2])NCC(=O)NCC(=O)N[C@@H](Cc1ccccc1)C(=O)O].N.L.A.V.[am]}$$$$V2.0)	41	33	24	8	17%	Ki [5]: 67.5 µM
NCCCC(N)(C(=O)O)C(F)F (stereo unspecified) [EFLORNITHINE]	–	–	–	31	–	IC50 [7]: 30.7 µM
CC(=O)NC[C@H](NC(=O)/C=C/C(=O)NCC(=O)NCC(=O)N[C@@H](Cc1ccccc1)C(=O)O)C(=O)N[C@@H](CC(C)C)C(=O)N[C@@H](C)C(=O)N[C@H](C(N)=O)C(C)C (HELM PEPTIDE1{[O=C(/C=C/C(=O)[*:2])NCC(=O)NCC(=O)N[C@@H](Cc1ccccc1)C(=O)O].[O=C([C@H](CN[*:3])N[*:1])[*:2]].L.A.V.[am]}|PEPTIDE2{[ac]}$PEPTIDE1,PEPTIDE2,2:R3-1:R2$$$V2.0)	32	18	32	30	inactive	Ki (Procathepsin L): 20.8 µM
CC(C)C[C@H](NC(=O)[C@H](Cc1ccccc1)NC(=O)[C@H](CC(N)=O)NC(=O)/C=C/C(=O)NCC(=O)NCC(=O)N[C@@H](Cc1ccccc1)C(=O)O)C(=O)N[C@H](C(N)=O)C(C)C (HELM PEPTIDE1{[O=C(/C=C/C(=O)[*:2])NCC(=O)NCC(=O)N[C@@H](Cc1ccccc1)C(=O)O].N.F.L.V.[am]}$$$$V2.0)	70	49	61	6	24%	–
CC(C)C[C@H](NC(=O)[C@H](CC(N)=O)NC(=O)/C=C/C(=O)NCC(=O)NCC(=O)N[C@@H](Cc1ccccc1)C(=O)O)C(=O)N[C@@H](CC(C)C)C(=O)N[C@H](C(N)=O)C(C)C (HELM PEPTIDE1{[O=C(/C=C/C(=O)[*:2])NCC(=O)NCC(=O)N[C@@H](Cc1ccccc1)C(=O)O].N.L.L.V.[am]}$$$$V2.0)	70	92	71	63	21%	Ki [5]: 10.1 µM; IC50 (Plasmodium falciparum [6]; Plasmodium falciparum, FCBR/Columbia, read-out: IC50): 74 µM; Ki (Rhodesain): 2.7 µM
CC(C)C[C@H](NC(=O)[C@H](C)NC(=O)/C=C/C(=O)NCC(=O)NCC(=O)N[C@@H](Cc1ccccc1)C(=O)O)C(=O)N[C@@H](CC(C)C)C(=O)N[C@H](C(N)=O)C(C)C (HELM PEPTIDE1{[O=C(/C=C/C(=O)[*:2])NCC(=O)NCC(=O)N[C@@H](Cc1ccccc1)C(=O)O].A.L.L.V.[am]}$$$$V2.0)	55	73	65	99	38%	Ki (Rhodesain): 1 µM; Ki (Procathepsin L): 30.7 µM
Cc1ccc(C(=O)Nc2ccc(S(=O)(=O)O)c3cc(S(=O)(=O)O)cc(S(=O)(=O)O)c23)cc1NC(=O)c1cccc(NC(=O)Nc2cccc(C(=O)Nc3cc(C(=O)Nc4ccc(S(=O)(=O)O)c5cc(S(=O)(=O)O)cc(S(=O)(=O)O)c45)ccc3C)c2)c1	–	–	–	32	–	–
CC(C)C[C@H](NC(=O)[C@H](C)NC(=O)/C=C/C(=O)NCC(=O)NCC(=O)N[C@@H](Cc1ccccc1)C(=O)O)C(=O)N[C@@H](C)C(=O)N[C@H](C(N)=O)C(C)C (HELM PEPTIDE1{[O=C(/C=C/C(=O)[*:2])NCC(=O)NCC(=O)N[C@@H](Cc1ccccc1)C(=O)O].A.L.A.V.[am]}$$$$V2.0)	57	–	40	–	–	–
CC(C)[C@H](NC(=O)[C@@H](NC(=O)[C@H](Cc1ccccc1)NC(=O)[C@H](C)NC(=O)/C=C/C(=O)N[C@@H](C)C(=O)NCC(=O)N[C@@H](Cc1ccccc1)C(=O)O)C(C)C)C(N)=O (HELM PEPTIDE1{[C[C@H](NC(=O)/C=C/C(=O)[*:2])C(=O)NCC(=O)N[C@@H](Cc1ccccc1)C(=O)O].A.F.V.V.[am]}$$$$V2.0)	35	–	55	–	–	–
CC(C)C[C@H](NC(=O)[C@H](Cc1ccccc1)NC(=O)[C@H](Cc1ccccc1)NC(=O)/C=C/C(=O)N[C@@H](C)C(=O)NCC(=O)N[C@@H](Cc1ccccc1)C(=O)O)C(=O)N[C@H](C(N)=O)C(C)C (HELM PEPTIDE1{[C[C@H](NC(=O)/C=C/C(=O)[*:2])C(=O)NCC(=O)N[C@@H](Cc1ccccc1)C(=O)O].F.F.L.V.[am]}$$$$V2.0)	47	–	54	–	–	–
CC(C)C[C@H](NC(=O)[C@H](Cc1ccccc1)NC(=O)[C@H](C)NC(=O)/C=C/C(=O)N[C@@H](C)C(=O)NCC(=O)N[C@@H](Cc1ccccc1)C(=O)O)C(=O)N[C@H](C(N)=O)C(C)C (HELM PEPTIDE1{[C[C@H](NC(=O)/C=C/C(=O)[*:2])C(=O)NCC(=O)N[C@@H](Cc1ccccc1)C(=O)O].A.F.L.V.[am]}$$$$V2.0)	57	–	66	–	–	–
CC(C)C[C@H](NC(=O)[C@H](CCC(N)=O)NC(=O)/C=C/C(=O)NCC(=O)NCC(=O)N[C@@H](Cc1ccccc1)C(=O)O)C(=O)N[C@@H](CC(C)C)C(=O)N[C@H](C(N)=O)C(C)C (HELM PEPTIDE1{[O=C(/C=C/C(=O)[*:2])NCC(=O)NCC(=O)N[C@@H](Cc1ccccc1)C(=O)O].Q.L.L.V.[am]}$$$$V2.0)	42	–	69	–	–	–
CC(C)[C@H](NC(=O)[C@@H](NC(=O)[C@H](Cc1ccccc1)NC(=O)[C@H](Cc1ccccc1)NC(=O)/C=C/C(=O)N[C@@H](C)C(=O)NCC(=O)N[C@@H](Cc1ccccc1)C(=O)O)C(C)C)C(N)=O (HELM PEPTIDE1{[C[C@H](NC(=O)/C=C/C(=O)[*:2])C(=O)NCC(=O)N[C@@H](Cc1ccccc1)C(=O)O].F.F.V.V.[am]}$$$$V2.0)	37	–	38	–	–	–
CC(C)[C@H](NC(=O)[C@@H](NC(=O)[C@@H](NC(=O)[C@H](CCC(N)=O)NC(=O)/C=C/C(=O)NCC(=O)NCC(=O)N[C@@H](Cc1ccccc1)C(=O)O)c1ccccc1)C(C)C)C(N)=O (HELM PEPTIDE1{[O=C(/C=C/C(=O)[*:2])NCC(=O)NCC(=O)N[C@@H](Cc1ccccc1)C(=O)O].Q.[Phg].V.V.[am]}$$$$V2.0)	63	–	45	–	–	–
